Data from ChEMBL document CHEMBL4359879, “Synthesis and evaluation of 2-carboxy indole derivatives as potent and selective anti-leukemic agents” (Eur J Med Chem, 2019).
The source made the active and inactive calls. No cut-off for these calls is given here.

Key:
Tubulin (Homo sapiens) = Tubulin (Homo sapiens) (UniProt P68371+Q9H4B7+P0DPH7+P68366+Q13509+Q71U36+P04350+Q3ZCM7+P07437+P68363+Q9BQE3+Q6PEY2+Q13885+Q9BVA1+Q9BUF5); experiment: Induction of microtubule network depolymerization in human HeLa cells assessed as formation of abnormal chromosomal segregation at 500 nM incubated for 18 hrs by DAPI staining based fluorescence microscopic method; format: cell-based
Outline: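 HeLa cells (100,000/mL) cultured overnight on glass-bottom dishes, then exposed to 500 nM or 1 μM, or DMSO, for 18 h. Permeabilized (0.5% Triton X-100) and fixed (3.7% formaldehyde). Stained overnight at 4 °C with anti-β-tubulin, then Alexa Fluor 647 secondary for 1 h at room temperature, and DAPI 1 μg/mL for 10 min. Examined by fluorescence microscopy.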

HL-60 [1] = experiment: Effect on human HL60 cells assessed as fold change in GDAP1 gene expression at 1.085 uM incubated for 6 hrs by microarray-based method; format: functional
Outline: (§1)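 HL60 cells were treated in triplicate with 1.085 µM or vehicle for 6 h. Total RNA was extracted with on-column DNase treatment and profiled on expression arrays.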

HL-60 [2] = experiment: Effect on human HL60 cells assessed as fold change in HRH1 gene expression at 1.085 uM incubated for 6 hrs by microarray-based method; format: functional; outline: as §1
HL-60 [3] = experiment: Induction of apoptosis in human HL60 cells at 300 nM incubated for 18 hrs by Annexin V-FITC/propidium iodide staining-based flow cytometric analysis; format: functional, cell-based
Outline: (§2)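 CEM, HL60 or RS4;11 cells (5×10^5) treated with 300 nM or vehicle for 18 h. Stained with FITC-Annexin V in binding buffer for 15 min at 37 °C, then PI (5 μg/mL) for 3 min. Analyzed by flow cytometry.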

HL-60 [4] = experiment: Induction of cell cycle arrest in human HL60 cells assessed as accumulation of cells at G0/G1 phase at EC50 incubated for 12 hrs by PI staining based flow cytometric analysis (reference value: 56.3%); format: functional
CCRF-CEM [5] = experiment: Induction of apoptosis in human CEM cells at 300 nM incubated for 18 hrs by Annexin V-FITC/propidium iodide staining-based flow cytometric analysis; format: functional, cell-based; outline: as §2
HL-60 [6] = experiment: Induction of cell cycle arrest in human HL60 cells assessed as accumulation of cells at G2/M phase at EC50 incubated for 12 hrs by PI staining based flow cytometric analysis (reference value: 23.0%); format: functional
HL-60 [7] = experiment: Effect on human HL60 cells assessed as fold change in GDF10 gene expression at 1.085 uM incubated for 6 hrs by microarray-based method; format: functional; outline: as §1
HL-60 [8] = experiment: Effect on human HL60 cells assessed as fold change in NPIPB8 gene expression at 1.085 uM incubated for 6 hrs by microarray-based method; format: functional; outline: as §1
HL-60 [9] = experiment: Effect on human HL60 cells assessed as fold change in ATP6AP1L gene expression at 1.085 uM incubated for 6 hrs by microarray-based method; format: functional; outline: as §1
HL-60 [10] = experiment: Effect on human HL60 cells assessed as fold change in SPATA31A1 gene expression at 1.085 uM incubated for 6 hrs by microarray-based method; format: functional; outline: as §1
HL-60 [11] = experiment: Effect on human HL60 cells assessed as fold change in ARL17B gene expression at 1.085 uM incubated for 6 hrs by microarray-based method; format: functional; outline: as §1
HL-60 [12] = experiment: Effect on human HL60 cells assessed as fold change in GPSM2 gene expression at 1.085 uM incubated for 6 hrs by microarray-based method; format: functional; outline: as §1
HL-60 [13] = experiment: Induction of differentiation in human HL60 cells assessed as increase in CD11b positive cells at EC50 to EC90 incubated for 24 hrs by 7-AAD staining-based flow cytometric analysis; format: functional, cell-based
Outline: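 Vitamin D3 at 100 nM and ATRA at 2 μM served as positive controls. Stained with APC anti-CD11b and PE anti-CD14 for 30 min at 4 °C, then 7-AAD.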

HL-60 [14] = experiment: Effect on human HL60 cells assessed as fold change in LSMEM1 gene expression at 1.085 uM incubated for 6 hrs by microarray-based method; format: functional; outline: as §1
HL-60 [15] = experiment: Effect on human HL60 cells assessed as fold change in C14orf180 gene expression at 1.085 uM incubated for 6 hrs by microarray-based method; format: functional; outline: as §1
RS4-11 [16] = experiment: Induction of apoptosis in human RS4:11 cells assessed as accumulation of cells at sub G2 phase at 300 nM incubated for 18 hrs in presence of PARP antibody by immunofluorescent staining based flow cytometric analysis relative to control; format: functional
Outline: (§3)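 RS4;11 cells treated with 300 nM or DMSO vehicle for 18 h, then pulsed with 10 μM BrdU for 1 h. Harvested cells immunostained for BrdU/PI (cell cycle), γH2AX (DNA damage) and PARP (apoptosis). Multicolor flow cytometry gated G1, sub-G2-like, G2/M and sub-G0/G1 populations.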

HL-60 [17] = experiment: Effect on human HL60 cells assessed as fold change in CEP44 gene expression at 1.085 uM incubated for 6 hrs by microarray-based method; format: functional; outline: as §1
HL-60 [18] = experiment: Effect on human HL60 cells assessed as fold change in SLC8A2 gene expression at 1.085 uM incubated for 6 hrs by microarray-based method; format: functional; outline: as §1
HL-60 [19] = experiment: Induction of cell cycle arrest in human HL60 cells assessed as accumulation of cells at S phase at EC50 incubated for 18 hrs by PI staining based flow cytometric analysis (reference value: 19.0%); format: functional
HL-60 [20] = experiment: Effect on human HL60 cells assessed as fold change in LILRA5 gene expression at 1.085 uM incubated for 6 hrs by microarray-based method; format: functional; outline: as §1
HL-60 [21] = experiment: Effect on human HL60 cells assessed as fold change in PNMT gene expression at 1.085 uM incubated for 6 hrs by microarray-based method; format: functional; outline: as §1
CCRF-CEM [22] = experiment: Antiproliferative activity against human CEM cells incubated for 48 hrs by MTT assay; format: functional, cell-based
Outline: (§4)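 Cells grown in RPMI-1640 with 10% FBS, penicillin/streptomycin, 37 °C, 5% CO2. After 48 h of exposure to a dilution series, MTT was added (0.5 mg/ml final) for 4 h. Formazan was dissolved overnight in acidic SDS (10% SDS, 0.01 mol/L HCl) and absorbance read at 570 and 620 nm. Survival was expressed relative to controls, and EC50 was fitted from dose-response curves.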

HL-60 [23] = experiment: Induction of cell cycle arrest in human HL60 cells assessed as accumulation of cells at sub G0/G1 phase at EC50 incubated for 12 hrs by PI staining based flow cytometric analysis (reference value: 1.67%); format: functional
RS4-11 [24] = experiment: Antiproliferative activity against human RS4:11 cells incubated for 48 hrs by MTT assay; format: functional, cell-based; settings: RS4-11, 48 h; outline: as §4
HL-60 [25] = experiment: Effect on human HL60 cells assessed as fold change in CRADD gene expression at 1.085 uM incubated for 6 hrs by microarray-based method; format: functional; outline: as §1
RS4-11 [26] = experiment: Induction of apoptosis in human RS4:11 cells assessed as accumulation of cells at G2 phase at 300 nM incubated for 18 hrs in presence of PARP antibody by immunofluorescent staining based flow cytometric analysis relative to control; format: functional; outline: as §3
HL-60 [27] = experiment: Effect on human HL60 cells assessed as fold change in CELF2 gene expression at 1.085 uM incubated for 6 hrs by microarray-based method; format: functional; outline: as §1

COC(=O)c1[nH]c2cc(OC)ccc2c1-c1ccc(C(F)(F)F)cc1
Activity (Tubulin (Homo sapiens)): Active
fold change (FC) (HL-60 [1]): -1.61
fold change (FC) (HL-60 [2]): 1.51
Activity (HL-60 [3]): Active
Activity (HL-60 [4]): 20.8%
Activity (CCRF-CEM [5]): Active
Activity (HL-60 [6]): 48%
fold change (FC) (HL-60 [7]): -1.56
fold change (FC) (HL-60 [8]): 1.5
fold change (FC) (HL-60 [9]): -1.53
fold change (FC) (HL-60 [10]): -1.61
fold change (FC) (HL-60 [11]): -1.5
fold change (FC) (HL-60 [12]): 1.62
Activity (HL-60 [13]): Active
fold change (FC) (HL-60 [14]): -1.69
fold change (FC) (HL-60 [15]): 1.56
Activity (RS4-11 [16]): 3.5%
fold change (FC) (HL-60 [17]): 1.76
fold change (FC) (HL-60 [18]): -1.53
Activity (HL-60 [19]): 8.92%
fold change (FC) (HL-60 [20]): -1.64
fold change (FC) (HL-60 [21]): -1.53
EC50 (CCRF-CEM [22]): 200 nM
Activity (HL-60 [23]): 12.1%
EC50 (RS4-11 [24]): 300 nM
fold change (FC) (HL-60 [25]): 1.61
Activity (RS4-11 [26]): 1.5%
fold change (FC) (HL-60 [27]): 1.56
